Here are results for four compounds from PMC6563393 (Molecular Imaging, 2019).

Series [1] in a line: Ex vivo biodistribution, normal tissues. As to conditions: at all the time points (10, 60, 120 minutes); blocking dose had minimal effect. In kind it is in vivo, NSG mice. In short, it runs like this: (§1)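 Female NSG mice (6–8 weeks) bearing subcutaneous CHO/hPD-L1 and parental CHO tumours received radiotracer iv in saline (from 5% DMSO/Tween 20 stock). For blocking, it was coinjected with 50 µg unmodified peptide. Mice were dissected at 10, 60 and 120 min (n = 4 per time point). Blood, tumours and tissues were weighed and gamma-counted with triplicate radioactive standards. Values are %ID/g, mean ± SEM, compared by unpaired two-tailed t test.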

The nature of series [2]: Ex vivo biodistribution, SUM149 xenografts. In kind it is in vivo, NSG mice. The following applies: female, NSG, mouse, SUM149 tumor (xenograft), iv, 740 kBq, total radioactivity. In a few lines: (§2)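 Female NSG mice (6–8 weeks) with subcutaneous xenografts got 740 kBq radiotracer in 200 µL iv. The radiotracer was reconstituted in saline with 5% DMSO and Tween 20, then diluted in saline. Mice were killed at 120 min (MDAMB231 also 60 min, plus a group coinjected with 50 µg unmodified peptide). Blood, tumour and tissues were weighed and gamma-counted with triplicate standards. %ID/g reported as mean ± SEM.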

Series [3] can be described thus: Ex vivo biodistribution, hPD-L1 xenografts. In kind it is in vivo, NSG mice. The following applies: female, NSG, mouse, hPD-L1 tumor (xenograft), iv, 740 kBq, total radioactivity. In a few lines: as §1
A further series concerns hPD-L1 tumors. Put plainly: Ex vivo biodistribution, hPD-L1 xenografts. In kind it is in vivo, NSG mice. The following applies: co-injected with 50 µg blocking dose of WL12. In short, it runs like this:
as §1

The nature of series [4]: Ex vivo biodistribution, H226 xenografts. In kind it is in vivo, NSG mice. As to conditions: female, NSG, mouse, H226 tumor (xenograft), iv, 740 kBq, total radioactivity. In short, it runs like this:
as §2

The nature of series [5]: Ex vivo biodistribution, MDAMB231 xenografts. In kind it is in vivo, NSG mice. The following applies: female, NSG, mouse, MDAMB231 tumor (xenograft), iv, 740 kBq, total radioactivity. In a few lines: as §2
The subject of series [6] is hPD-L1, CHO, MDAMB231, SUM149, H226, and H1155 cells. The experiment in a line: [^18F]FPy-WL12 in vitro uptake assay. In kind it is cell-based. As to conditions: blocking with 1 µM unmodified WL12; 1 hour at 37°C. In short, it runs like this:
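Cells were lifted with non-enzymatic dissociation buffer. 1 × 10⁶ cells in PBS with 2 mM EDTA and 1% FBS were incubated with 1 µCi radiotracer for 1 h at 37°C, washed three times with cold PBS, and bound activity was gamma-counted. CHO-hPD-L1 cells were kept in F-12K/10% FBS with 2 mg/mL G418. SUM149 cells were grown in Ham's F-12/5% FBS with insulin and hydrocortisone. Runs were in triplicate, repeated three times.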

Series [7] addresses recombinant human PD-L1(B7-H1)-His-tag protein (human) (UniProt Q9NZQ7). The experiment in a line: AlphaScreen or HTRF.
For series [8], the target named is endogenous PD-L1 on MDAMB231 and H226 cells (human (endogenous in MDAMB231 and H226)) (UniProt Q9NZQ7).

In general, tissue uptake refers to the percentage of the injected dose found per gram of tissue. With `CCCC[C@H]1C(=O)N(C)[C@@H](CCCC)C(=O)N[C@@H](CCCNC(=O)c2ccc(F)nc2)C(=O)N[C@H](C(=O)NCC(N)=O)CSCC(=O)N[C@@H](Cc2ccc(O)cc2)C(=O)N(C)[C@@H](C)C(=O)N[C@@H](CC(N)=O)C(=O)N2CCC[C@H]2C(=O)N[C@@H](Cc2c[nH]cn2)C(=O)N[C@@H](CC(C)C)C(=O)N2C[C@H](O)C[C@H]2C(=O)N[C@@H](Cc2c[nH]c3ccccc23)C(=O)N[C@@H](CO)C(=O)N[C@@H](Cc2cn(C)c3ccccc23)C(=O)N1C` [[^18F]FPy-WL12], the “accumulation in liver and kidneys” value in series [1] is reported as “high”. The tissue uptake at 2 h in series [2] amounted to 1.43 ± 0.11 %ID/g; in [4], 2.77 ± 0.31 %ID/g; in series [5] it was 2.15 ± 0.1 %ID/g. Besides, the tissue uptake at 1 h in [3] stood at 7.16 ± 1.67 %ID/g. In addition, in the series with hPD-L1 tumors, the “reduction in the uptake in hPD-L1 tumors by blocking dose” value worked out at 85%. Further, the “[^18F]FPy-WL12 uptake in cells coincubated with unmodified WL12” value in series [6] was “significantly reduced”.
As a reminder, the IC50 is the concentration at which inhibition is half-maximal. A word on the Ki: it is a measure of affinity in units of concentration, obtained from inhibition or displacement. As for “WL12, PD-L1-binding peptide (14-amino acid cyclic peptide)”, in [7], the IC50 was 0.0264 µM and the Ki was 0.0123 µM.
For “^19FPy-WL12, nonradioactive analog of the radiotracer (WL12 acylated with 6-fluoronicotinate) (peptide)”, in series [7], the IC50 was found to be 0.0317 µM and the Ki came to 0.0148 µM.
“[^18F]FPy-WL12, radiotracer (WL12 acylated with 6-[^18F]fluoronicotinate) (peptide)” yielded a tumor uptake in MDAMB231 xenografts at 120 minutes, ex vivo biodistribution in series [8] of 2.15 %ID/g.
